G6PDH counter = inhibits Leuconostoc G6PDH, flagging false hits in G6PDH-based assays; Purified L. mesenteroides G6PDH, diaphorase/resazurin coupled fluorescence, 45 min; inhibition, % at 5 µM; 0.12% of 200,000 active; in the data active = inhibition above about 50%
Diaphorase inh = diaphorase inhibition or chemical oxidation counter-screen; diaphorase resazurin-to-resorufin fluorescence, NADH, 16 min; bacterial (C. kluyveri) enzyme, not human; AID 1217; 0.69% of 190,000 active; inhibition, % at 20 µM;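 active = primary screen inhibition at 20 µM above a set limit, cut at about 50% in these data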
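Assay system: diaphorase enzyme from Clostridium kluyveri. Quantity: enzyme working solution with 0.14 U/mL diaphorase. Schedule: reaction incubation of 16 min at room temperature. Technique: resorufin fluorescence, excitation 544 nm, emission 590 nm. Controls: No-NADH positive control and DMSO neutral control.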
HKDC1 inhibitor = inhibitors of human hexokinase HKDC1; inhibition, % at 20 µM; AID 493160; recombinant HKDC1, G6PDH/diaphorase resazurin coupled fluorescence; 0.16% of 340,000 active; Q2TB90;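 active = inhibition above about 35% when tested at 20 µM, limit read from the data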
Target sequence (Q2TB90 whole entry, looked up): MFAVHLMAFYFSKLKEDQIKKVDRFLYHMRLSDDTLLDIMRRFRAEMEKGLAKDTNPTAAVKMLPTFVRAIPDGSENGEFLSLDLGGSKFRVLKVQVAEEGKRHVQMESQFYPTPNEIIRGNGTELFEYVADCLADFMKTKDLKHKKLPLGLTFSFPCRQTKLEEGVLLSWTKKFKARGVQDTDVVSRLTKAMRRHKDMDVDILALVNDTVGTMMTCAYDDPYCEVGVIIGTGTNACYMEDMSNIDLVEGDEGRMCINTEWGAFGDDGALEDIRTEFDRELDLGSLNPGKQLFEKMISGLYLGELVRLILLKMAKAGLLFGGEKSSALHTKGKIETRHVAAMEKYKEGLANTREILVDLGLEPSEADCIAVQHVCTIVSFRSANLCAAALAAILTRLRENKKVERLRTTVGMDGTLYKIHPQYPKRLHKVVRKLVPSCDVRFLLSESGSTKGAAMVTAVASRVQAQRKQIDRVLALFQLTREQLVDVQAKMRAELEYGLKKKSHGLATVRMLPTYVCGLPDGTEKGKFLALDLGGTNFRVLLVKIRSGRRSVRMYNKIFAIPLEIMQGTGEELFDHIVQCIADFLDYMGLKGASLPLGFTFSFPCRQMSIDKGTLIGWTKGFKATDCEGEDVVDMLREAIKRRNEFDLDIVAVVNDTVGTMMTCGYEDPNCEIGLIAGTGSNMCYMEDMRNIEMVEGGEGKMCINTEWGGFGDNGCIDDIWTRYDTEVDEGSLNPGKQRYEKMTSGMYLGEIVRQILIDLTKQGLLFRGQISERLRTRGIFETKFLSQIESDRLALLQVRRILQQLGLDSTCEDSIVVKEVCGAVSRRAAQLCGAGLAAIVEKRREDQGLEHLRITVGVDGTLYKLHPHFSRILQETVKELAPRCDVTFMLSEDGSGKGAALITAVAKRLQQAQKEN
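Test system: HK5 enzyme. Quantity: 5 µg/mL HK5 final. Reagent: glucose and ATP substrates. Schedule: 90 min reaction incubation at room temperature, dark. Technique: resazurin-to-resorufin fluorescence via G6PDH and diaphorase coupling, 525/613 nm. Control set: DMSO wells with and without enzyme mix.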
Diaph act CS = diaphorase activation or chemical reduction counter-screen | Diaphorase/resazurin coupled assay, resorufin fluorescence, 16 min; active compounds read high; 1 = vehicle wells, 0 = NADH-free wells | activation factor at 20 µM | 0.005% of 190,000 active;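 active = diaphorase activity raised at least twofold by the compound at 20 µM; inactive = activation factor below 2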
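Material: bacterial diaphorase enzyme (C. kluyveri); amount: enzyme 0.07 U/mL final; reagent: NADH substrate 0.114 mM plus resazurin dye 0.1 mM, final; doses: single compound dose of 20 µM, 1% DMSO final; timing: 16 min enzyme reaction, ambient temperature; measured by: fluorescence of resorufin, 544 nm excitation, 590 nm emission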
PfG6PD inh = PfG6PD (Plasmodium falciparum) enzyme inhibition; PfGluPho enzyme, NADPH resazurin-diaphorase fluorescence; inhibition, % at 20 µM; 0.78% of 350,000 active;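 active = inhibition reaching at least a set limit at 20 µM in the primary screen, cut at about 59% in these data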
PfG6PD confirm = confirmation of Plasmodium falciparum G6PD inhibitors | 34% of 2,400 active | shares compounds with PfG6PD inh | inhibition, % at 20 µM | recombinant PfGluPho, NADPH-diaphorase-resazurin fluorescence | AID 504753;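 active = inhibition of at least 50% at 20 µM in any single replicate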
Diaph ctr 10uM = diaphorase inhibition or oxidation at 10 uM NADPH. shares compounds with PfG6PD inh. diaphorase-coupled resazurin reduction, fluorescence, NADPH 10 uM. inhibition, % at 20 µM. 39% of 820 active. AID 504862;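 active = average inhibition reaching 50% or more with the compound at 20 µM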;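 also: resorufin red fluorescence formed as diaphorase reduces resazurin using NADPH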
Diaph ctr 30uM = inhibits diaphorase or oxidizes, flagging false PfG6PD hits. Diaphorase/resazurin coupled assay, resorufin fluorescence, 30 uM NADPH. AID 504863. inhibition, % at 20 µM. 29% of 820 active. shares compounds with PfG6PD inh;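 active = inhibition averaging 50% or more, tested at 20 µM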
A number is an active result; n = inactive; x = not tested or not shown. Rows were chosen to be rich in hits. Some 1.3% of all compounds tested hit in one or more screens of this group.

SMILES	G6PDH counter	Diaphorase inh	HKDC1 inhibitor	Diaph act CS	PfG6PD inh	PfG6PD confirm	others
NC(=S)NNc1ccc(Cl)c(Cl)c1	x	x	n	x	65	n
COc1cccc(CNc2ccc(S(=O)(=O)N3CCN(C)CC3)cn2)c1	x	x	n	x	n	x
O=C(/C=C/c1ccc(O)cc1)c1ccccc1	x	x	n	x	n	x
CCOc1ccc2ccccc2c1/C=N/NC(=O)c1cc(C)[nH]n1	x	x	n	x	n	x
CC1=CC(C)(C)Nc2ccc(OC(=O)CN3C(=O)c4ccccc4C3=O)cc21	n	n	n	n	75.3	n
Clc1ccccc1CO/N=C1\CCCc2nonc21	n	n	n	n	n	x
O=[N+]([O-])c1ccc(SNc2ccccc2)c([N+](=O)[O-])c1	x	x	n	x	n	x
Cc1ccc(C)c2c1cc(C)c1nnc(SCC(=O)c3cccs3)n12	n	n	n	n	60.5	n
CCCCC1(CO)C(=O)N(c2ccccc2)N(c2ccccc2)C1=O	x	x	n	x	n	x
CC(=O)N/C(=C/c1ccc(OS(=O)(=O)c2ccc(C)cc2)cc1)C(=O)NCCCO	x	x	n	x	n	x
CCC1(C)Cc2ccccc2-c2nc(NN)[nH]c(=O)c21 (centres undefined)	x	x	n	x	n	x
COc1ccc2c(c1)CC/C(=C\Nc1ccc3c(c1)OCO3)C2=O	59.2	81.6	n	n	73.5	56.9	Diaph ctr 10uM=n;Diaph ctr 30uM=n
Oc1c(Br)cc(/C=N/Nc2nncc3ccccc23)cc1Br	x	x	n	x	63	n
Nc1nc2ccccc2[nH]1	x	x	n	x	n	x
O=C(CNS(=O)(=O)c1ccc(F)c(Cl)c1)N1CCCCCC1	n	n	n	n	n	x
CCCCC(=O)N/N=C/c1ccc(Sc2cccc3cccnc23)o1	n	n	n	n	68	n
O=C(c1ccc2nc(-c3ccco3)c(-c3ccco3)nc2c1)N1CCN(c2ncccn2)CC1	n	66	n	n	69	n
O=C1NC(=O)C2(C=C(c3ccccc3)C(O)(c3ccccc3)C2)N1 (centres undefined)	x	x	n	x	n	x
Cc1cc(C)c(C)c(S(=O)(=O)Nc2ccccc2N2CCOCC2)c1C	x	x	n	x	65	n
S=C(NN=Cc1ccccn1)N(Cc1ccccn1)Cc1ccccn1	x	x	n	x	80	55	Diaph ctr 10uM=n;Diaph ctr 30uM=n
CCN1CCN(c2nc3ccccc3nc2NS(=O)(=O)c2ccc(NC(C)=O)cc2)CC1	x	x	n	x	n	x
Cc1nn(C)c(C(=O)N/N=C/c2cccc(Oc3ccccc3)c2)c1Br	x	x	n	x	145	89	Diaph ctr 10uM=80;Diaph ctr 30uM=71
C/C(=N\NC(=O)CSCc1ccc([N+](=O)[O-])cc1)c1ccccc1O	n	n	n	n	n	x
CC(Sc1ccccc1)C(=O)N/N=C/c1ccccc1 (centres undefined)	x	x	n	x	77.1	n
CN(C(=O)c1sc2nc(N3CCCC3)c3c(c2c1N)CC(C)(C)OC3)c1ccccc1	x	x	n	x	66	n
SMILES	G6PDH counter	Diaphorase inh	HKDC1 inhibitor	Diaph act CS	PfG6PD inh	PfG6PD confirm	others
COc1cccc(-c2nn(C)c3sc(C(=O)NCc4ccc(C)o4)cc23)c1	n	n	n	n	64	n
NC(=O)c1nsc(C(=O)N(CC(=O)NC2CCCC2)Cc2ccc3c(c2)OCO3)c1N	n	n	n	n	n	x
Nc1cc(S(=O)(=O)Nc2cc(Cl)ccc2Cl)ccc1N1CCOCC1	x	x	n	x	61	n
Cc1c(C(=O)Nc2ccc3c(c2)OCO3)oc2ccccc12	x	x	n	x	61	n
Cc1c(C)n2c3c(cccc13)CC2	n	n	n	n	n	x
Oc1ccc2c(ccc3[nH]cnc32)c1	x	x	n	x	n	x
Cc1ccc(C)c2c1cc(C)c1nnc(SCC(=O)NCc3ccc4c(c3)OCO4)n12	n	n	n	n	93.7	83.9	Diaph ctr 10uM=93.4;Diaph ctr 30uM=70.4
CCCCN1C[C@H](CSC)[C@@H](CC(=O)Nc2ccc(OC)cc2)C1=O	x	x	x	x	n	x
COc1ccc(N=Cc2[nH]c3ccccc3c2O)cc1	n	n	n	n	59.1	n
c1cncc(CNc2ccc3c(c2)OCO3)c1	n	n	n	n	68	58	Diaph ctr 10uM=n;Diaph ctr 30uM=n
Cc1ccc2c(c1)c1ccc3c(c1n2C)C(=O)C=CC3=O	x	x	n	x	66	n
O=C(CN1CCCCC1)N1CCCc2c1c(=O)oc1ccc(OCc3ccccc3)cc21	n	n	n	n	n	x
O=C(Nc1cccc(Cl)c1)c1ccc(-n2cncn2)c([N+](=O)[O-])c1	n	n	n	n	61	n
CCc1nc2ccc(C(=O)NCCc3ccco3)cc2nc1CC	x	x	n	x	n	x
Cc1ccn2c(/C=N/OCc3ccc(F)cc3)c(-c3ccc(Cl)cc3)nc2c1	n	n	n	n	n	x
O=C(Nc1ccc2nc(-c3ccccc3)[nH]c2c1)c1cccs1	n	n	n	n	75.6	n

Compound activity from PubChem BioAssay.
